High-throughput results: PubChem BioAssay, Sanford-Burnham Center for Chemical Genomics
Most compounds without a hit are left out; they make up all but 1.9% or so of the library.
SUMO1 PPI mod: modulators of SUMO1 protein-protein interactions, primary screen, biochemical, uHTS | Small ubiquitin-related modifier 1 (Homo sapiens), P63165 | SUMO1 binding to a labelled peptide, TR-FRET, 1 h | inhibition, % at 20 µM | actives 0.33% (n = 360,000) | AID 602429, 2012; in the data active = inhibition above about 37%
Target sequence (P63165 whole entry, looked up): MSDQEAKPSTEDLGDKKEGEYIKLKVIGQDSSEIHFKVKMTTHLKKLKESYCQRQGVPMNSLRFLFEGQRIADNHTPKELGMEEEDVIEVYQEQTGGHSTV
Scp1 inh: Scp-1 phosphatase inhibitors, primary screen, biochemical, colorimetric, uHTS. Carboxy-terminal domain RNA polymerase II polypeptide A small phosphatase 1 (Homo …. Recombinant Scp1, phosphopeptide, malachite green phosphate absorbance. inhibition, % at 20 µM. actives 0.88% (n = 340,000);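 active = inhibition above about 50% at 20 µM, limit read from the data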;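 note: plate controls were DMSO wells with enzyme for no effect and wells lacking enzyme for full effect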
Target sequence (Q9GZU7 76-261 limits assumed): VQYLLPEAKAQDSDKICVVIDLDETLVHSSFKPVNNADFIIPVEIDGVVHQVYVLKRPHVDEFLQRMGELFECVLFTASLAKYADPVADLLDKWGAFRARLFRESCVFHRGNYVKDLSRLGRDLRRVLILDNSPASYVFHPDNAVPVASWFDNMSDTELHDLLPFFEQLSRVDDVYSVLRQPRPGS
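Test system – truncated SCP-1 phosphatase (76-261aa) · Reagent – Phosphorylated 17-residue peptide substrate · Incubation – 45 min room-temperature reaction, 5 min colour, 30 min stabiliser · Detection – colorimetric phosphate reagent with accelerator and stabiliser, absorbance at 630 nm · Measure – % inhibition at 20 µM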
UBC9 SUMO inh: inhibitors of in vitro SUMOylation cascade, primary screen, biochemical, HTRF, uHTS; SUMO-conjugating enzyme UBC9 (Homo sapiens), P63279; HTRF SUMOylation assay, SAE1/SAE2 + UBC9; inhibition, % at 35 µM; actives 0.36% (n = 290,000); in the data active = inhibition above about 50%, passing the limit was not always enough
STEP inh: STEP phosphatase inhibitors, primary screen, biochemical, fluorescence intensity, uHTS | actives 0.25% (n = 360,000) | Tyrosine-protein phosphatase non-receptor type 5 (Homo sapiens), P54829 | recombinant STEP, OMFP fluorogenic substrate | inhibition, % at 20 µM;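 active = inhibition at 20 µM, scaled per plate between control wells, above about 37%, limit read from the data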;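 note: 0% = DMSO with enzyme and substrate and 100% = substrate only without enzyme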
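Test system: STEP tyrosine phosphatase / Reagent: OMFP at 25 µM / Doses: 20 µM, 1% DMSO / Read-out: percent inhibition scaled to no-enzyme and uninhibited-enzyme controls, plate-pattern corrected / Detection: FITC-channel fluorescence of OMFP product / Medium: Bis-Tris buffer pH 6.0, 2.5 mM DTT, 0.005% Tween 20 / Schedule: 20 min at room temperature, dark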
LMPTP block: LMPTP phosphatase inhibitors, primary screen, biochemical, fluorescence intensity, uHTS; inhibition, % at 20 µM; actives 0.22% (n = 360,000); recombinant LMPTP-A, OMFP fluorogenic substrate; AID 651560, 2012;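 active = compounds that cut the enzyme signal by at least half of the control window in the single-dose screen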;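 note: plate controls were DMSO wells with enzyme plus substrate for no effect and substrate without enzyme for full effect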
Target sequence (P24666 whole entry, looked up): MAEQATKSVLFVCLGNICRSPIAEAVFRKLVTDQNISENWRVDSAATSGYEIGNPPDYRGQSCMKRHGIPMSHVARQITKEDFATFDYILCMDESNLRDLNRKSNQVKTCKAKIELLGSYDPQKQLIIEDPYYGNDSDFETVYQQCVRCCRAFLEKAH
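Test system: LMPTP-A phosphatase enzyme. Amount: LMPTP-A at 0.625 nM final in the reaction. Reagent: OMFP substrate, 400 µM final. Times: 50 min at room temperature. Signal: endpoint fluorescence intensity from OMFP dephosphorylation. Read-out basis: % inhibition. Benchmarks: no-enzyme and uninhibited controls.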
DNMT1 inh: human DNMT1 methyltransferase inhibitors, primary screen, biochemical, molecular beacon, fluorescence, HinP1I cleavage, uHTS. inhibition (reported as % activation of signal), % at 10 µM. DNA (cytosine-5)-methyltransferase 1 (Homo sapiens), P26358. actives 0.83% (n = 360,000); in the data active = inhibition above about 50%
* = called active by the depositor; . = not tested or not shown.

SMILES	SUMO1 PPI mod	Scp1 inh	UBC9 SUMO inh	STEP inh	LMPTP block	DNMT1 inh
COc1ccc2ncccc2c1Cc1c(OC)ccc2ncccc12	-13.3	-5.0	.	0.7	55.9*	2.1
O=C(N/N=C\C=C\c1ccc([N+](=O)[O-])o1)c1cccs1	8.7	57.4*	50.8*	12.3	5.9	80.6*
COc1ccc(C2=CC3=C(Br)C(=O)C(C)(OC(=O)c4cccs4)C(=O)C3=CO2)cc1 (stereo not drawn)	44.0*	9.3	.	1.9	0.5	-8.9
N=C1S/C(=C\c2ccco2)C(=O)N1c1nccs1	3.9	-1.3	94.1*	7.5	1.4	7.1
CC1=[N+](C)c2c(ccc3cccnc23)C1(C)C	4.0	-1.4	89.6*	-0.3	5.2	-8.9
O=C(Nc1cccc2nsnc12)c1ccc(-c2cccc(Cl)c2)o1	20.2	-3.3	59.7*	4.0	2.3	-11.4
NS(=O)(=O)c1cc(C(=O)OCC(=O)N2CCc3ccccc3C2)ccc1Cl	-0.6	1.1	.	1.4	-0.2	-3.0
Cc1ccc(CC(=O)NNC(=O)c2cccs2)cc1C	2.2	-5.8	.	-2.0	-1.0	-0.4
COc1ccc(OC)c(NC(=O)CCN2C(=O)c3ccccc3C2=O)c1	-2.9	-3.7	-2.4	-1.0	0.7	-8.7
CC(=O)c1c(C)[nH]c(C(=O)CN(C)CC(=O)Nc2ccccc2Cl)c1C	-3.5	-15.3	.	0.7	-0.4	-6.7
CC1=NN(c2ccccc2)C(=O)C1C(=S)SC1CC(=O)NC1=O (stereo not drawn)	-15.6	.	.	6.3	-0.4	-0.5
c1ccc(-c2nc(NC3CCCC3)c3ccccc3n2)cc1	1.2	-0.8	0.9	-4.4	62.2*	1.4
O=C(Cc1cccc(C(F)(F)F)c1)NCC(c1ccco1)N1CCCCC1 (stereo not drawn)	-0.5	-7.4	-2.6	-3.2	-2.4	-3.2
O=C(NCc1ccc(F)cc1)c1ccc(S(=O)(=O)N2CCCC2)cc1	-0.6	.	.	2.5	-2.6	-1.1
O=C(Nc1cccc(C(F)(F)F)c1)c1cc2ncc(Br)cn2n1	0.5	7.4	19.4	31.6	10.2	11.5
O=C(C[C@H]1C/C=C\CC[C@@H](Cc2ccc(F)cc2)C(=O)O[C@@H](c2ccccc2)CNC1=O)N[C@H](CO)Cc1ccccc1	3.0	-8.2	.	0.1	-1.7	0.8
Cc1cc(C)c(S(=O)(=O)/N=C2/C=C(Sc3ncn[nH]3)C(=O)c3ccccc32)cc1C	92.1*	3.7	90.4*	7.2	14.0	16.0
COc1ccccc1N1CCN(C(=O)CCc2nnc3ccc(N4CCCC4)nn23)CC1	1.1	39.6	8.8	1.9	-0.8	3.5
Oc1ccc(NCc2ccccc2OCc2ccccc2)cc1	57.3*	-10.1	26.4	2.7	23.7	-21.6
CCCCNC(=O)Cn1cnc2sc(C)c(S(=O)(=O)N3CCN(c4ncccn4)CC3)c2c1=O	5.0	0.6	9.2	-1.6	-1.9	-0.6
O=C(NNC(=O)C1CC1)c1ccccc1[N+](=O)[O-]	-11.4	-9.2	-0.4	-2.4	-0.7	1.5
N=C1/C(=C\c2ccc(-c3cccc(C(=O)O)c3)o2)C(=O)N=C2SC=C(c3ccccc3)N12	89.3*	72.5*	32.9	23.0	79.6*	90.3*
CC(=O)c1ccc(OCCCC(=O)OCC(=O)Nc2ccc3[nH]c(=O)[nH]c3c2)cc1	75.8*	-2.8	.	-2.0	-1.8	0.1
COc1cc2c(cc1NC(=S)NC(=O)/C=C/c1ccco1)oc1ccccc12	0.4	5.3	52.3*	-0.8	2.4	-3.6
O=C1c2cccc3cc([N+](=O)[O-])cc(c23)C(=O)N1CCN1CCCC1	-21.2	-1.8	28.0	3.7	40.3	70.5*
